Test results reported in ChEMBL document CHEMBL1137710, “Synthesis and in vitro antitumor activity of new quinoxaline derivatives” (2009).

Assays:
Assay type in all cases: functional
[1] = tested on: SW-620; assay: Growth inhibition of human SW620 cells after 48 hrs by sulforhodamine B assay; settings: SW-620, 48 h
Summary of the method: (§1)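 Run in the NCI 60-human-tumour-cell-line panel, tested over a 5-log dose range. Dose–response curves gave three values per cell line, each as a log10 molar concentration: GI50 (50% inhibition of net cell growth), TGI (total inhibition of net growth) and LC50 (50% net cell death). The mean graph midpoint is the arithmetic mean over all lines, with insensitive lines entered at the highest concentration tested.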

[2] = tested on: UACC-62; assay: Growth inhibition of human UACC62 cells after 48 hrs by sulforhodamine B assay; settings: UACC-62, 48 h; summary of the method: as §1
[3] = tested on: SK-OV-3; assay: Growth inhibition of human SKOV3 cells after 48 hrs by sulforhodamine B assay; settings: SK-OV-3, 48 h
Summary of the method: (§2)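 NCI 60-human-tumor-cell-line panel, with compounds tested over a 5-log dose range. Values are taken from dose-response curves as log10 molar concentrations: GI50 is 50% net growth inhibition, TGI is total growth inhibition, and LC50 is 50% net cell death.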

[4] = tested on: LOX IMVI; assay: Growth inhibition of human LOXIMVI cells after 48 hrs by sulforhodamine B assay; summary of the method: as §2
[5] = Growth inhibition of human […] cells after 48 hrs by sulforhodamine B assay; summary of the method: as §2
[6] = tested on: SF-268; assay: Anticancer activity against human SF268 cells assessed as cell growth at 100 uM after 48 hrs by sulforhodamine B assay; settings: SF-268, 48 h, read-out: Activity
[7] = tested on: DU-145; assay: Growth inhibition of human DU145 cells after 48 hrs by sulforhodamine B assay; settings: DU-145, 48 h; summary of the method: as §2
[8] = tested on: HOP-62; assay: Growth inhibition of human HOP62 cells after 48 hrs by sulforhodamine B assay; settings: HOP-62, 48 h; summary of the method: as §2
[9] = tested on: K562; assay: Growth inhibition of human K562 cells after 48 hrs by sulforhodamine B assay; settings: K562, 48 h; summary of the method: as §2
[10] = tested on: IGROV-1; assay: Growth inhibition of human IGROV1 cells after 48 hrs by sulforhodamine B assay; settings: IGROV-1, 48 h; summary of the method: as §2
[11] = tested on: NCI-H322M; assay: Growth inhibition of human NCI-H322M cells after 48 hrs by sulforhodamine B assay; summary of the method: as §2
[12] = tested on: SF-295; assay: Growth inhibition of human SF295 cells after 48 hrs by sulforhodamine B assay; settings: SF-295, 48 h; summary of the method: as §2
[13] = tested on: U-251; assay: Growth inhibition of human U251 cells after 48 hrs by sulforhodamine B assay; settings: U-251, 48 h; summary of the method: as §1
[14] = tested on: NCI-H522; assay: Growth inhibition of human NCI-H522 cells after 48 hrs by sulforhodamine B assay; settings: NCI-H522, 48 h; summary of the method: as §2
[15] = tested on: CAKI-1; assay: Growth inhibition of human Caki1 cells after 48 hrs by sulforhodamine B assay; settings: CAKI-1, 48 h; summary of the method: as §2
[16] = tested on: MCF7; assay: Growth inhibition of human MCF7 cells after 48 hrs by sulforhodamine B assay; settings: MCF7, 48 h; summary of the method: as §2
[17] = tested on: OVCAR-4; assay: Growth inhibition of human OVCAR4 cells after 48 hrs by sulforhodamine B assay; settings: OVCAR-4, 48 h; summary of the method: as §2
[18] = tested on: SF-268; assay: Growth inhibition of human SF268 cells after 48 hrs by sulforhodamine B assay; settings: SF-268, 48 h; summary of the method: as §2
[19] = tested on: 786-0; assay: Growth inhibition of human 786-0 cells after 48 hrs by sulforhodamine B assay; settings: 786-0, 48 h; summary of the method: as §2
[20] = tested on: HCT-116; assay: Growth inhibition of human HCT116 cells after 48 hrs by sulforhodamine B assay; settings: HCT-116, 48 h; summary of the method: as §2
[21] = tested on: SK-MEL-2; assay: Growth inhibition of human SK-MEL-2 cells after 48 hrs by sulforhodamine B assay; settings: SK-MEL-2, 48 h; summary of the method: as §2
[22] = tested on: M14; assay: Growth inhibition of human M14 cells after 48 hrs by sulforhodamine B assay; settings: M14, 48 h; summary of the method: as §2
[23] = tested on: NCI-H460; assay: Anticancer activity against human NCI-H460 cells assessed as cell growth at 100 uM after 48 hrs by sulforhodamine B assay; settings: NCI-H460, 48 h, read-out: Activity
[24] = tested on: NCI-H23; assay: Growth inhibition of human NCI-H23 cells after 48 hrs by sulforhodamine B assay; settings: NCI-H23, 48 h; summary of the method: as §2
[25] = tested on: A549; assay: Growth inhibition of human A549 cells after 48 hrs by sulforhodamine B assay; settings: A549, 48 h; summary of the method: as §2
[26] = tested on: MCF7; assay: Anticancer activity against human MCF7 cells assessed as cell growth at 100 uM after 48 hrs by sulforhodamine B assay; settings: MCF7, 48 h, read-out: Activity
[27] = tested on: SK-MEL-5; assay: Growth inhibition of human SK-MEL-5 cells after 48 hrs by sulforhodamine B assay; settings: SK-MEL-5, 48 h; summary of the method: as §2
[28] = tested on: MDA-MB-435; assay: Growth inhibition of human MDA-MB-435 cells after 48 hrs by sulforhodamine B assay; settings: MDA-MB-435, 48 h; summary of the method: as §2
[29] = tested on: SK-MEL-28; assay: Growth inhibition of human SK-MEL-28 cells after 48 hrs by sulforhodamine B assay; settings: SK-MEL-28, 48 h; summary of the method: as §2
[30] = tested on: UO-31; assay: Growth inhibition of human UO31 cells after 48 hrs by sulforhodamine B assay; settings: UO-31, 48 h; summary of the method: as §1
[31] = read-out: pLC50 (the source's name) (converted)

SMILES: Nc1cc(N)c2nc(-c3ccccc3)c(NCc3ccc(Cl)c(Cl)c3)nc2c1
- GI50 [1]: 3.24 µM
- CC50 [1, 31]: > 100 µM
- TGI ([1]; read-out: pTGI (converted)): 9.77 µM
- GI50 [2]: 14.1 µM
- CC50 [2, 31]: 67.6 µM
- TGI ([2]; read-out: pTGI (converted)): 30.9 µM
- GI50 [3]: 18.6 µM
- CC50 [3, 31]: 69.2 µM
- TGI ([3]; read-out: pTGI (converted)): 36.3 µM
- GI50 [4]: 2.14 µM
- GI50 [5]: 1.66 µM
- LC50 [5]: 8.32 µM
- TGI ([5]; read-out: pTGI (converted)): 3.72 µM
- growth at 100 µM [6]: 0%
- GI50 [7]: 16.2 µM
- CC50 [7, 31]: 69.2 µM
- TGI ([7]; read-out: pTGI (converted)): 33.1 µM
- GI50 [8]: 15.8 µM
- LC50 [8]: 64.6 µM
- TGI ([8]; read-out: pTGI (converted)): 31.6 µM
- GI50 [9]: 3.09 µM
- LC50 [9]: > 100 µM
- TGI ([9]; read-out: pTGI (converted)): 17.8 µM
- GI50 [10]: 1.95 µM
- CC50 [10, 31]: 29.5 µM
- TGI ([10]; read-out: pTGI (converted)): 5.89 µM
- GI50 [11]: 13.5 µM
- LC50 [11]: 69.2 µM
- TGI ([11]; read-out: pTGI (converted)): 30.2 µM
- GI50 [12]: 15.5 µM
- LC50 (50% net cell kill) [12]: 89.1 µM
- TGI ([12]; read-out: pTGI (converted)): 37.2 µM
- GI50 [13]: 2.09 µM
- LC50 (50% net cell kill) [13]: > 100 µM
- GI50 [14]: 2.04 µM
- LC50 [14]: 22.4 µM
- TGI ([14]; read-out: pTGI (converted)): 4.9 µM
- GI50 [15]: 13.2 µM
- CC50 [15, 31]: > 100 µM
- TGI ([15]; read-out: pTGI (converted)): 52.5 µM
- GI50 [16]: 12.3 µM
- CC50 [16, 31]: > 100 µM
- TGI ([16]; read-out: pTGI (converted)): 53.7 µM
- GI50 [17]: 11.7 µM
- CC50 [17, 31]: > 100 µM
- TGI ([17]; read-out: pTGI (converted)): > 100 µM
- GI50 [18]: 20 µM
- LC50 [18]: > 100 µM
- TGI ([18]; read-out: pTGI (converted)): 55 µM
- GI50 [19]: 13.2 µM
- CC50 [19, 31]: 70.8 µM
- TGI ([19]; read-out: pTGI (converted)): 30.2 µM
- GI50 [20]: 11.5 µM
- LC50 (concentration causing 50% net cell death) [20]: 50.1 µM
- TGI ([20]; read-out: pTGI (converted)): 24 µM
- GI50 [21]: 1.91 µM
- CC50 [21, 31]: 9.55 µM
- TGI ([21]; read-out: pTGI (converted)): 4.27 µM
- GI50 [22]: 15.8 µM
- CC50 [22, 31]: 75.9 µM
- TGI ([22]; read-out: pTGI (converted)): 34.7 µM
- growth at 100 µM [23]: 0%
- GI50 [24]: 14.1 µM
- LC50 (50% net cell kill concentration) [24]: 55 µM
- TGI ([24]; read-out: pTGI (converted)): 27.5 µM
- GI50 [25]: 10.7 µM
- LC50 [25]: 69.2 µM
- TGI ([25]; read-out: pTGI (converted)): 27.5 µM
- growth at 100 µM [26]: 0%
- GI50 [27]: 3.47 µM
- CC50 [27, 31]: 34.7 µM
- TGI ([27]; read-out: pTGI (converted)): 10.7 µM
- GI50 [28]: 2.75 µM
- CC50 [28, 31]: 52.5 µM
- TGI ([28]; read-out: pTGI (converted)): 7.59 µM
- GI50 [29]: 18.6 µM
- CC50 [29, 31]: 93.3 µM
- TGI ([29]; read-out: pTGI (converted)): 41.7 µM
- GI50 [30]: 4.17 µM
- CC50 [30, 31]: > 100 µM
- TGI ([30]; read-out: pTGI (converted)): > 100 µM
